Screens deposited in PubChem by several laboratories.
PKD1 inh: inhibitors of human PKD1 kinase, biochemical, fluorescence polarization. Serine/threonine-protein kinase D1 (Homo sapiens), Q15139. PKD1 kinase fluorescence polarization assay. inhibition, % (test concentration not listed). 200,000 tested, 0.056% active. AID 797, 2007
Arbovirus anti: antivirals against arbovirus infection, primary screen, cell-based, full library, 10K replicate subset; 200,000 tested, 0.37% active; AID 1251, 2008; inhibition, % at 10 µM; arbovirus infection cell-based antiviral screen; in the data active = inhibition above about 30%
CHOP inh: inhibitors of CHOP promoter induction, primary screen, cell-based, unfolded protein response, luciferase reporter. CHO-K1 CHOP-promoter luciferase, tunicamycin-induced, 15-18 h. inhibition, % at 10 µM. 220,000 tested, 3.8% active. AID 2732, 2010;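 active = compounds that reduced the stress-induced luciferase reporter signal by more than about 70% of percent inhibition, limit read from the data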
Rad51 HR inh: human RAD51 strand exchange inhibitors, primary screen, biochemical, fluorescence | DNA repair protein RAD51 homolog 1 (Homo sapiens), Q06609 | hRad51 DNA strand exchange, fluorescence dequenching | inhibition, % at 10 µM | 200,000 tested, 0.085% active | AID 1385, 2008;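 active = inhibition above 40% at the single screening dose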
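Test system: preformed human Rad51 ssDNA filaments; also added: Donor/quencher-labelled 47-bp dsDNA substrate; doses: 10 µM final, single point; times: 37 °C 15-min filament assembly, 30-min compound preincubation, 15-min exchange; detection: FRET fluorescence dequenching, excitation 485 nm, emission 520 nm; read-out basis: Fluorescence-based percent inhibition, control- and blank-normalised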
L major viab: Leishmania major promastigote growth inhibition, primary screen; inhibition, % at 10 µM; AID 1063, 2008; Leishmania major promastigotes, resazurin fluorescence viability; 200,000 tested, 9% active;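 note: promastigotes grown with compound for 44 hours at 28 °C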
Wee1 stabilizer: Wee1 degradation inhibitors, primary screen, cell-based, HeLa, Wee1K328M-luciferase, luminescence. HeLa Luc-Wee1K328M stability; 100% = proteasome inhibitor MG132 effect. 220,000 tested, 1.2% active. Wee1-like protein kinase (Homo sapiens), P30291. AID 1321, 2008. reporter increase, % at 5 µM;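 active = activation above the mean of all tested compounds plus 3 SD, set per screening run, cut at about 8.8% in these data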;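 note: cells exposed to compound for 20 h before luminescence read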
Target sequence (P30291 whole entry K328M): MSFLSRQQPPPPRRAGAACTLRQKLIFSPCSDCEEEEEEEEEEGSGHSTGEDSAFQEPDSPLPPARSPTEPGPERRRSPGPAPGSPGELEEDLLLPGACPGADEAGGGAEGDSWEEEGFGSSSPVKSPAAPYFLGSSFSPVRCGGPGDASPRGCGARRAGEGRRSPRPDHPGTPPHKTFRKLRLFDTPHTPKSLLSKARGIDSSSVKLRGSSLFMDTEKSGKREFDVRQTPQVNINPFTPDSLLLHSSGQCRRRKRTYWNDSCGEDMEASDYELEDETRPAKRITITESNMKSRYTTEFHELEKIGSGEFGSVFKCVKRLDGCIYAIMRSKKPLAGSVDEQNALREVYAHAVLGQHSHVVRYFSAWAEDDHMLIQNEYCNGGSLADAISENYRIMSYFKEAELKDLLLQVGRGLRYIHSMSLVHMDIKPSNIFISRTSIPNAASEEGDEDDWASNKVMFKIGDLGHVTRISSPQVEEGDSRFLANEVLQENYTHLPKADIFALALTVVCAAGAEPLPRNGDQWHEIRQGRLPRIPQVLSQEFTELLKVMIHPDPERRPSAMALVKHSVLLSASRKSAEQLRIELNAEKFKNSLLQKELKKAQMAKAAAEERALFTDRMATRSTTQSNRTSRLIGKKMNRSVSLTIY
Lmaj promast 1uM: Leishmania major promastigote growth inhibition, confirmation, 1 µM repeat of primary hits | AID 1258, 2008 | 1,100 tested, 13% active | shares compounds with L major viab | L. major promastigote growth, resazurin fluorescence, 48 h | inhibition, % at 1 µM;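 active = inhibition above about 50% in both repeat tests, limit read from the data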
Hits are given with their value; . = inactive; ? = inconclusive; / = no result given; ! = a repeat was not active. A selection: hits, their analogues and other compounds. The true share with any hit is near 12%. Cut-off read from the data, not from the text of the source, unless noted: active = inhibition above about 50%; inactive = the rest.

SMILES	PKD1 inh	Arbovirus anti	CHOP inh	Rad51 HR inh	L major viab	Wee1 stabilizer	Lmaj promast 1uM
Cc1ccc(C(=O)C(C(=O)/C=C/c2ccccc2)=C2SCCCS2)cc1	.	.	.	.	100.1	.	.
Cc1ccc(C)c(N2CCN(C(=O)c3ccc(CSc4nc5ccncc5[nH]4)cc3)CC2)c1	.	.	72	.	89	.	?
CC(C)CSc1nnc2c(n1)[nH]c1ccccc12	.	.	.	.	.	.	/
CC(NC(=O)CSC(=S)N(C)C)C12CC3CC(CC(C3)C1)C2 (stereo unspecified)	.	.	.	.	.	.	/
Cc1[nH]c2ccccc2c1N=Nc1ccccc1C(=O)O	.	.	.	.	68.2	.	.
CC(C)(C)C(=O)/C=c1\[nH]c(=O)/c(=C\c2ccc(F)cc2)s1	.	.	81.3	.	73.2	.	.
CN(C)S(=O)(=O)c1cccc(N=c2scc(-c3ccc4c(c3)NC(=O)CO4)n2CC2CCCO2)c1 (stereo unspecified)	.	.	.	/	95.9	.	.
c1ccc(-c2nnc(CSc3nc4ccccc4[nH]3)o2)cc1	.	.	.	.	.	.	/
COc1ccc(/C=C(/NC(=O)c2ccc([N+](=O)[O-])cc2)C(=O)NCCCN(C)C)cc1	.	.	.	.	.	.	/
COc1ccccc1C(=O)C1CCCN(C(=O)c2snnc2C)C1 (stereo unspecified)	.	.	.	/	.	.	/
CC(C)(C)c1ccc(C(=O)N2CCC(=O)N(C(COCc3ccccc3)Cc3ccccc3)CC2)cc1 (stereo unspecified)	.	.	.	.	51.7	.	.
COc1ccccc1N1CCN(CCCOc2ccc(F)cc2)CC1	.	.	.	.	.	.	/
CCCN(CCC)c1nc2ccccc2n2c(C)nnc12	.	.	83.1	.	82.1	.	.
O=C(Nc1ccc2nc(-c3ccco3)[nH]c2c1)c1cccs1	.	.	.	.	88	.	.
COc1ccc(Oc2nccc(-c3ccccc3)c2C#N)cc1	.	.	.	.	.	.	/
O=C(CN1CCCc2ccccc21)N/N=C/c1ccccc1	.	.	.	.	.	.	/
O=C(O)CC1S/C(=N/N=C/C=C/c2ccccc2)NC1=O (stereo unspecified)	.	.	.	.	53!	.	.
COc1ccc(-c2nnn(CC(=O)N(CC3CCCO3)C(C(=O)NC(C)(C)C)c3ccco3)n2)cc1OC (stereo unspecified)	.	.	.	.	.	.	/
CCN1CCN(Cc2ccc(NC(=O)c3cc(NC(=O)C(=O)c4c[nH]c5ccccc45)cc(OC)c3)cc2C(F)(F)F)CC1	/	/	.	.	/	/	/
COc1ccccc1-n1cnc2c(c1=O)c1nc3ccccc3nc1n2-c1ccc(C)c(C)c1	.	.	84.1	.	97.5	.	96.6
CN(C(=O)Cn1nnc(-c2cccnc2)n1)C1CCCCC1	/	/	.	.	/	.	/
COc1ccc2c(c1)C(=O)[C@@H](O)[C@H](c1ccc(OC)c(Br)c1)O2	.	.	.	.	98	.	.
C=CCN(CC=C)C(=O)C(=O)c1cc(C)n(-c2ccc([N+](=O)[O-])cc2)c1C	.	.	.	/	97.5	.	.
CN(C)c1nc(-c2ccccn2)nnc1-c1ccccc1	.	.	.	.	100	.	74
CC1=NN(c2ccccc2)C(=O)/C1=C/C=C/C=C/N(C)C	.	.	.	.	.	.	/
SMILES	PKD1 inh	Arbovirus anti	CHOP inh	Rad51 HR inh	L major viab	Wee1 stabilizer	Lmaj promast 1uM
O=C(NCCC(c1ccccc1)c1ccccc1)c1ccc(Br)o1	.	.	.	.	58.6	.	.
COc1ccccc1-n1c(=O)[nH]c2c(C(N)=O)nc(C3CCCCC3)nc21	.	.	.	.	84	.	.
c1ccc(C(Cc2nc(-c3ccncc3)no2)c2ccccc2)cc1	.	.	/	/	70	.	.
CC(=O)c1cc(OC(=O)c2ccncc2)ccc1OC(=O)c1ccncc1	.	.	.	.	.	.	/
O=S(=O)(NC(=NCCc1ccc(Cl)cc1)c1ccccc1Cl)c1cccs1	.	.	.	.	100	.	.
O=C(Nc1ccccc1-c1nc2ccccc2s1)c1cccnc1	.	.	.	.	94.6	.	.
C/C(CCc1ccc2c(c1)OCO2)=N\N=C(/N)SC1CC(=O)N(c2ccccc2F)C1=O (stereo unspecified)	.	.	.	.	.	.	/
COc1cc(CNCc2cccs2)ccc1OCc1ccccc1	.	.	.	.	99.3	.	92.4
COc1ccc(-c2cc3nc(-c4ccccc4)cc(N4CCC5(CC4)OCCO5)n3n2)cc1	.	.	.	/	80.5	.	.
COc1ccc(C(=O)C(CN2CCOCC2)c2ccccc2)cc1F (stereo unspecified)	.	.	/	.	100.5	.	85.7
COc1ccc(C(=O)NNC2=Nc3cccc4cccc2c34)cc1	.	.	.	.	.	.	/
O=C(O)c1cncc(C#CCC2CCCCC2)c1	/	/	.	/	/	.	/
O=C(Nc1ccccc1N1CCCC1)c1cc2ccccc2o1	.	.	.	/	.	.	/
O=C(Cn1nc(C(F)(F)F)c2c1CCC2)N1CCN(c2ccccc2)CC1	.	.	.	.	.	.	/
CC1CC(OC(=O)CN2CCCCC2)CC(C)(C)C1 (stereo unspecified)	/	/	.	.	/	.	/
O=[N+]([O-])c1ccc(-c2nc(-c3cccs3)c(-c3cccs3)[nH]2)cc1	.	.	92	.	92	.	55
O=C(OCc1ccccc1)N1CCOCCOCCN(C(=O)OCc2ccccc2)CCOCCOCC1	.	.	.	.	61	.	.
CC(=O)C1C(c2ccc([N+](=O)[O-])cc2)c2c(noc2C)CC1(C)O (stereo unspecified)	/	/	.	/	/	.	/
O=C(CSc1ccc2c(c1)OCCO2)NC(=O)Cc1ccccc1	.	.	.	.	.	.	/
CN1CCN(CCOc2cccc(Cl)c2)CC1	.	.	.	.	.	.	/
COc1cc(/C=C2\C(=O)ON=C2c2ccccc2)cc(Cl)c1O	.	.	.	.	50	.	.
CCn1cc(C(=O)OCc2ccc(F)cc2)c(=O)c2ccc(C)nc21	.	.	.	.	50	.	.
Cc1cc(-c2csc(NC(=O)c3ccc(=O)[nH]c3)n2)c(C)n1Cc1ccccc1	.	.	.	.	.	.	/
COc1ccc(C(=O)CNc2ccc(C)cc2C)cc1	/	/	.	.	/	.	/
CC(C)CCC(C)N=Cc1c(O)n(Cc2ccccc2)c(=O)c2ccccc12 (stereo unspecified)	.	.	.	.	62	.	.
O=C(Nc1ccc(Cl)cc1)Nc1ccc2c(c1)N1CCN=C1S2	.	.	.	.	100	.	.
O=[N+]([O-])c1ccc(NNC(=S)Nc2ccc(F)cc2)cc1	.	.	.	.	100.5	.	79.1
CCCC(=O)NCCc1nc2cc([N+](=O)[O-])ccc2n1C	.	.	.	/	.	.	/
Cc1cc(C)n2nc3nc4c(cc3c2n1)CCCC4	.	.	.	.	72.4	.	.
CC(=O)/C(=N/Nc1cccc(C)c1)N1CCOCC1	.	.	.	/	63.8	.	.
